Assay results reported in ChEMBL document CHEMBL1130202, “Biologically active heteroarotinoids exhibiting anticancer activity and decreased toxicity” (J Med Chem, 1997).
Activity calls are given as the source filed them. No cut-off for these calls is given here.

Columns and labels:
Mus musculus [1] = organism: Mus musculus; assay: Average number of fractures per mouse at mid dose 1
Mus musculus [2] = organism: Mus musculus; assay: Compound total dose to termination (day 25/65) in low dose; format: functional
Outline: (§1)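 Male B6D2F1 mice given daily oral gavage in corn oil; dosages increased during the study (day 30 or day 51 depending on compound). Cumulative dose in mg/kg administered up to termination (day 65, or day 25 for TTNPB 0.01/0.05 mg/kg/day groups).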

Mus musculus [3] = organism: Mus musculus; assay: Compound total dose to termination (day 25/65) in mid dose 2; format: functional
Outline: as §1

Mus musculus [4] = organism: Mus musculus; assay: Compound total dose to termination (day 25/65) in high dose; format: functional
Outline: as §1

Mus musculus [5] = organism: Mus musculus; assay: Avoiding pressure on limbs in mice at low dose with Hypervitaminosis; 0/16; format: functional, organism-based; conditions: Limb
Mus musculus [6] = organism: Mus musculus; assay: Enlarged lymph in gross pathological observations in mice with hypervitaminosis A in mice at high dose with gross observations/total number of mice in group; 1/16; format: functional, organism-based
Mus musculus [7] = organism: Mus musculus; assay: Effect of compound on Spleen to body weight ratios in mice at high dose on day 65; format: functional
Outline: (§2)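 Male B6D2F1 mice dosed daily by gavage with compound in corn oil; vehicle 1 (corn oil) controls run to termination on day 65. Low, mid 1, mid 2 and high dose groups, with dosage increases partway through the study. Organ-to-body weight ratios (×1000) taken at necropsy on day 65, reported as mean ± SD for 4 to 8 animals and as % difference from vehicle.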

Mus musculus [8] = organism: Mus musculus; assay: Effect of compound on serum triglycerides levels in mice at low dose on day 8; format: functional
Outline: (§3)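 Male B6D2F1 mice were gavaged daily with compound in corn oil at low, mid 1, mid 2 or high dose. Serum triglycerides and circulating white blood cells were measured on the stated day (8, 29, 36, 65). Values are group mean ± SD expressed as % relative to corn-oil vehicle, with significance at p ≤ 0.05.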

Mus musculus [9] = organism: Mus musculus; assay: (§4) Mortality rate in mice in mid dose 2; format: functional
Outline: (§5)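 Male B6D2F1 mice given compound daily by gavage in corn oil at the stated dose levels, with corn oil vehicle controls. Deaths counted as animals found dead or sacrificed moribund, with day(s) of death recorded. Heteroarotinoid groups ran to day 65 and low-dose reference groups to day 25.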

Mus musculus [10] = organism: Mus musculus; assay: Effect of compound on serum Alkaline phosphatase levels in mice at low dose on day 29; format: functional
Outline: (§6)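 Male B6D2F1 mice dosed daily by oral gavage in corn oil at low, mid 1, mid 2 or high dose. Blood sampled on set days (8, 29, 36, 65) for clinical chemistry, serum alkaline phosphatase and triglycerides. Group mean ± SD reported as % relative to vehicle 1; significance p < 0.05 versus corn oil vehicle.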

Mus musculus [11] = organism: Mus musculus; assay: Enlarged spleen in Gross pathological observations in mice with hypervitaminosis A at high dose with gross observations/total number of mice in group; 0/16; format: functional, organism-based
Mus musculus [12] = organism: Mus musculus; assay: Compound total dose to termination (day 25/65) in mid dose 1; format: functional
Outline: as §1

Mus musculus [13] = organism: Mus musculus; assay: Effect of compound on serum triglycerides levels in mice at low dose on day 36; format: functional
Outline: as §6

Mus musculus [14] = organism: Mus musculus; assay: Effect of compound on serum triglycerides levels in mice at mid dose 1 on day 8; format: functional
Outline: as §3

Mus musculus [15] = organism: Mus musculus; assay: Alopecia in mice observed at low dose with Hypervitaminosis; 0/16; format: functional, organism-based
Mus musculus [16] = organism: Mus musculus; assay: Effect of compound on right testicle to body weight ratios in mice at high dose on day 65; format: functional
Outline: as §2

Mus musculus [17] = organism: Mus musculus; assay: Effect of compound on serum Alkaline phosphatase levels in mice at mid dose 1 on day 65; format: functional
Outline: as §6

Mus musculus [18] = organism: Mus musculus; assay: Effect of compound on thymus to body weight ratios in mice at high dose on day 65; format: functional
Outline: (§7)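 Male B6D2F1 mice were dosed daily by gavage in corn oil, with TTNPB given at 0.1–0.8 or 0.01/0.05 mg/kg/day. Thymus-to-body weight ratio (×1000) was taken at necropsy on day 65 against vehicle 1, or on day 25 for the 0.01/0.05 groups against vehicle 2. Mean ± SD of 4–8 animals, reported as % difference from vehicle.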

Mus musculus [19] = organism: Mus musculus; assay: Effect of compound on white blood cells levels in mice at low dose on day 8; format: functional
Outline: as §3

Mus musculus [20] = organism: Mus musculus; assay: Effect of compound on serum triglycerides levels in mice at mid dose 1 on day 36; format: functional
Outline: as §3

Mus musculus [21] = organism: Mus musculus; assay: Alopecia in mice observed at high dose with Hypervitaminosis; 4/16; format: functional, organism-based
Mus musculus [22] = organism: Mus musculus; assay: Fracture incidence in mouse at low dose; 0/8
Mus musculus [23] = organism: Mus musculus; assay: Avoiding pressure on limbs in mice at mid dose 2 with Hypervitaminosis; 0/16; format: functional, organism-based; conditions: Limb
Mus musculus [24] = organism: Mus musculus; assay: Effect of compound on Spleen to body weight ratios in mice at low dose on day 65; format: functional
Outline: as §2

Mus musculus [25] = organism: Mus musculus; assay: Skin scaling in mice at low dose with Hypervitaminosis; 0/16; format: functional, organism-based
Outline: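 Male B6D2F1 mice were dosed daily by gavage in corn oil and observed for skin scaling of the ears, mouth, nose, eyelids, feet, tail or ventral body. Results are given as affected animals over animals in the group, with the day of first observation.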

Mus musculus [26] = assay: Enlarged lymph in gross pathological observations with hypervitaminosis A in mice at 0.01 mg/kg/day dose with gross observations/total number of animals in group; 6/8; format: functional, organism-based
Mus musculus [27] = assay: Enlarged spleen in gross pathological observations with hypervitaminosis A at 0.05 mg/kg/day dose with gross observations/total number of animals in group; 5/8; format: functional, organism-based
Mus musculus [28] = assay: Effect of compound on Spleen to body weight ratios in mice at 0.1 mg/kg/day dose on day 65; dead by day 65; format: functional, organism-based
Outline: as §2

[29] = Mortality rate in mice at 0.1 mg/kg/day; range (12-24); format: ADME, organism-based; conditions: mouse, in vivo
Outline: as §5

Mus musculus [30] = assay: Effect of compound on thymus to body weight ratios in mice at 0.2 mg/kg/day dose; all the animals died by day 65; format: functional, organism-based
Outline: as §7

Mus musculus [31] = assay: Enlarged spleen in Gross pathological observations with hypervitaminosis A at 0.01 mg/kg/day dose with gross observations/total number of animals in group; 5/8; format: functional, organism-based
Mus musculus [32] = assay: Average number of fractures per mouse at 0.1 mg/kg/day
Mus musculus [33] = assay: Enlarged lymph in gross pathological observations with hypervitaminosis A in mice at 0.4 mg/kg/day dose with gross observations/total number of animals in group; 12/16; format: functional, organism-based
Mus musculus [34] = assay: Alopecia observed at 0.05 mg/kg/day dose in mice with hypervitaminosis; 8/8; format: functional, organism-based
Mus musculus [35] = assay: Enlarged lymph in gross pathological observations with hypervitaminosis A in mice at 0.8 mg/kg/day dose with gross observations/total number of animals in group; 8/16; format: functional, organism-based
Mus musculus [36] = assay: Effect of compound on adrenal to body weight ratios in mice at 0.05 mg/kg/day dose; measured on day 25
Mus musculus [37] = assay: Enlarged spleen in Gross pathological observations with hypervitaminosis A at 0.8 mg/kg/day dose with gross observations/total number of animals in group; 0/16; format: functional, organism-based
Mus musculus [38] = organism: Mus musculus; assay: Effect of compound on serum Alkaline phosphatase levels in mice at mid dose 2 on day 36; format: functional
Outline: as §6

[39] = as §4; format: ADME; conditions: mouse, in vivo
Outline: as §5

[40] = Mortality rate in mice in high dose; format: ADME; conditions: mouse, in vivo
Outline: as §5

Mus musculus [41] = organism: Mus musculus; assay: Effect of compound on serum Alkaline phosphatase levels in mice at high dose on day 29; format: functional
Outline: as §6

Mus musculus [42] = organism: Mus musculus; assay: Effect of compound on white blood cells levels in mice at mid dose 1 on day 65; format: functional
Outline: as §3

Mus musculus [43] = organism: Mus musculus; assay: Effect of compound on Spleen to body weight ratios in mice at high dose on day 65; all the animals died by day 65; format: functional, organism-based
Outline: as §2

Row | Compound | Activity (Mus musculus [1]) | Total dose (Mus musculus [2]) | Total dose (Mus musculus [3]) | Total dose (Mus musculus [4]) | Activity (Mus musculus [5]) | Activity (Mus musculus [6]) | Activity (Mus musculus [7]) | Activity (Mus musculus [8]) | Activity (Mus musculus [10]) | Activity (Mus musculus [11]) | Total dose (Mus musculus [12]) | Activity (Mus musculus [13]) | Activity (Mus musculus [14]) | Activity (Mus musculus [16]) | Activity (Mus musculus [17]) | Activity (Mus musculus [18]) | Activity (Mus musculus [20]) | Activity (Mus musculus [22]) | Activity (Mus musculus [23]) | Activity (Mus musculus [24]) | further results
1 | CC(/C=C/C=C(\C)c1ccc2c(c1)C(C)(C)CCO2)=C\C(=O)O | 0 | 207.1 mg/kg | 828.4 mg/kg | 3106.5 mg/kg | inactive | inactive | 3 | 96.8 | 96.8 | inactive | 414.2 mg/kg | 187.1 | 97.2 | 3 | 127.1 | 1.3 | 202.8 | inactive | inactive | 2.3 | Mortality (Mus musculus [9]): 0 day of death; Activity (Mus musculus [15]): inactive; Activity (Mus musculus [19]): 4.84; Activity (Mus musculus [21]): Weak activity; Activity (Mus musculus [25]): inactive
2 | C/C(=C\c1ccc(C(=O)O)cc1)c1ccc2c(c1)C(C)(C)CCC2(C)C | – | – | – | – | – | – | – | – | – | – | – | – | – | – | – | – | – | – | – | – | Activity (Mus musculus [26]): Active; Activity (Mus musculus [27]): Weak activity; Activity (Mus musculus [28]): Toxic; Mortality [29]: 7 day of death; Activity (Mus musculus [30]): Toxic; Activity (Mus musculus [31]): Weak activity; Activity (Mus musculus [32]): 2; Activity (Mus musculus [33]): Active; Activity (Mus musculus [34]): Active; Activity (Mus musculus [35]): Weak activity; Activity (Mus musculus [36]): Toxic; Activity (Mus musculus [37]): inactive
3 | CC(/C=C/C=C(\C)c1ccc2c(c1)C(C)(C)CCS2)=C\C(=O)O | – | 207.1 mg/kg | 828.4 mg/kg | 3106.5 mg/kg | inactive | inactive | 2.6 | 97.5 | 94.9 | inactive | 414.2 mg/kg | 194.9 | 97.6 | 2.7 | – | 1.5 | 212.7 | inactive | inactive | – | Activity (Mus musculus [38]): 75.6; Mortality [39]: 0 day of death; Mortality [40]: 0 day of death; Activity (Mus musculus [41]): 94.6; Activity (Mus musculus [25]): inactive
4 | C/C(=C\c1ccc(C(=O)O)cc1)c1ccc2c(c1)C(C)(C)CCO2 | 1.9 | – | – | – | – | – | – | – | – | – | – | – | – | – | 123.1 | – | – | – | – | 3.6 | Activity (Mus musculus [42]): 5.46; Activity (Mus musculus [38]): 93.3; Mortality [39]: 4 day of death; Mortality [40]: 8 day of death; Activity (Mus musculus [43]): Toxic; Activity (Mus musculus [41]): 103.1
